A short description of this series: Toxicity liver stage against HepG2, at 10uM. The class given is cell-based. Also noted: test concentration 10 uM, cell line HepG2-A16-CD81EGFP. The settings on record: human, HepG2-A16-CD81EGFP cells; read-out: INHIBITION
A digest of the protocol: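 Uninfected HepG2-A16-CD81EGFP cells, 3 × 10^3 per well, 1536-well, plated on prespotted compound at 10 μM final, parasite-free screening media added to match infected plates; puromycin 10 μM positive, DMSO 0.5% negative; run in parallel with 48 h PbLuc assay at 37 °C, 5% CO2; viability by CellTiter-Glo luminescence, normalized to controls.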
As for `Cc1cc2cc(Nc3c(C#N)c(=O)n(C)c(=O)n3C)ccc2[nH]1`, the cytotoxicity at 10 µM was found to be 1.11%. To `CC(c1ccncc1)N(CCN(C)C)C(=O)Nc1ccc(Cl)c(Cl)c1` (stereo unspecified) belongs 7.41%; to `CN1CCC(CNC(=O)NCc2ccc(F)cc2)CC1`, -10.1%; to `Cc1noc([C@H]2COC[C@H]3CN(C(=O)Cc4ccsc4)C[C@H]32)n1`, -3.26%. In the case of `COc1cccc2c1ccn2CCNC(=O)C(C)C` it was 5.66%; in that of `Cc1ncsc1C(=O)N1CCC(O)(Cn2c(C)cc3ccncc32)CC1`, 9.59%. In the case of `NC(=O)c1cc(CC2CCCN(c3cnccn3)C2)ncn1` (stereo unspecified) it was -1.15%. As for `CC(=O)c1ccc(-c2cc(C(F)(F)F)cc(N(C)C)n2)cc1`, the cytotoxicity at 10 µM is 4.02%. For `CCC(C)(CC(=O)OC)NCc1noc(C)n1` (stereo unspecified), the cytotoxicity at 10 µM was -4.39%. In the case of `O=C(CCSc1ccc(F)cc1)N1CCN(c2cnccn2)CC1`, the cytotoxicity at 10 µM was -42.8%. As to `CSc1cc(CNC(=O)CCOc2ccccc2C)ccn1`, the cytotoxicity at 10 µM turned out to be 6.72%. In the case of `CCC(C)NC(=O)Nc1cccc(OC)c1` (stereo unspecified), the cytotoxicity at 10 µM is 0.554%.

In the case of `CCC(CC)NC(=O)c1cncc(Br)c1`, the cytotoxicity at 10 µM is -0.211%.

Consider `CC(C(=O)NS(=O)(=O)Cc1cc(-c2ccccc2)no1)C1CC1` (stereo unspecified), for which the cytotoxicity at 10 µM is -2.72%.

Turning to `O=C(Nc1ccc(CN2CCOCC2)cc1)c1nccn2ccnc12`, the cytotoxicity at 10 µM was -8.3%. To `CC(C)=CCS(=O)(=O)Cc1ccn(-c2cccc(F)c2)n1` belongs 6.37%; to `CS(=O)(=O)NC1CCN(C(=O)c2ccc(Br)o2)C1` (stereo unspecified), -7.03%; to `O=C(CS(=O)(=O)C1CCCC1)NC(c1ccc(F)cc1)C1CC1` (stereo unspecified), -159%. Turning to `Cc1cc(NC(=O)CNC(C)(C)c2ccc3c(c2)OCO3)on1`, the cytotoxicity at 10 µM amounted to 7.51%. In the case of `CCc1ncc2c(n1)CN(CC(O)COc1ccc(C#N)cc1)CC2` (stereo unspecified), the cytotoxicity at 10 µM was -7.65%.

Turning to `c1ccc(OCCNC2CCN(c3ncccn3)CC2)cc1`, the cytotoxicity at 10 µM came out at 1.85%.

Turning to `CC(C)NC(=O)C1CCN(Cn2ccc(-c3ccc(F)cc3)n2)CC1`, the cytotoxicity at 10 µM turned out to be 7.07%.

In the case of `FC(F)(F)c1ccnc(N2CCCOCC2)c1`, the cytotoxicity at 10 µM was -1.41%. To `Cc1nnc(CN(Cc2ccccc2Br)C2CC2)o1` belongs 5.2%. For the molecule `COc1ccc(C2CCN(C(=O)c3ncccc3OC(C)C)C2)cc1` (stereo unspecified), the cytotoxicity at 10 µM was -6.45%. In the case of `COc1c(NC(=O)C(C)CCOc2ccccc2)c(C)nn1C` (stereo unspecified) it was 8.96%.

On to `Cn1cnc2cc(C(=O)NS(=O)(=O)c3ccccc3Cl)ccc21`, for which the cytotoxicity at 10 µM was -7.43%. To `Cc1ccc(CC(=O)N2CCN(C(C)c3ccccc3F)CC2)cn1` (stereo unspecified) belongs -9.75%. Regarding `COc1ccc(F)cc1C(C)NC(=O)Nc1nnc(C)s1` (stereo unspecified), the cytotoxicity at 10 µM was -1.01%. To `CCCSc1ccccc1NC(=O)N1CCC(N2CCSCC2)CC1` belongs -4.73%; to `CCCc1n[nH]c(=O)n1Cc1ccc(OC)cc1`, -130%; to `CCN(CC1CCCN(CCc2cccc(OC)c2)C1)C(=O)CSC` (stereo unspecified), 8.76%. In the case of `O=C(C1CCOCC1)N1CC[C@@](O)(c2ccccc2)[C@H]2CCCC[C@@H]21` it was -8.35%. To `COCCN1CCC(CN(Cc2ccncc2)C2CCCCC2)CC1` belongs -2.91%; to `CCCOCCN1CCc2[nH]c(-c3ccc(OC)cc3)nc2C1`, -113%. For the molecule `CN1CCN(C[C@H]2CC[C@@H](Cc3ccc4c(c3)OCO4)O2)CC1`, the cytotoxicity at 10 µM was -5.13%.

On to `COCCN(Cc1sccc1C)C(=O)COc1cccnc1`, for which the cytotoxicity at 10 µM was -138%. In the case of `COC[C@]1(O)CCN(c2cc(OC)ncn2)CC1(C)C` it was 5.66%. To `Cc1nn2c(N3CCCC(C(N)=O)C3)cc(-c3ccccc3)nc2c1C` (stereo unspecified) belongs -4.45%; to `CC(NC(=O)COc1ccc(Cl)cc1Cl)c1nncn1C(C)C` (stereo unspecified), 1.67%. For the molecule `CN(C)C(C(=O)N1CCCN(C(=O)C2CCC2)CC1)c1ccccc1F` (stereo unspecified), the cytotoxicity at 10 µM is -2.11%.

On to `c1cc(-c2ccc(CN3CCCC4(CCNC4)C3)s2)[nH]n1` (stereo unspecified), for which the cytotoxicity at 10 µM is -152%.

Turning to `CS(=O)(=O)NC1CCN(C(=O)c2cnc(-c3cccnc3)nc2)CC1`, the cytotoxicity at 10 µM was -6.47%.

Turning to `CC(=O)N1CCc2[nH]cnc2C12CCN(CC1CCOC1)CC2` (stereo unspecified), the cytotoxicity at 10 µM was -8.46%. In the case of `COCCn1ccnc1C1CCCN(C(=O)c2cccnc2SC)C1` (stereo unspecified) it was -14.2%. To `COc1cccc(-c2noc(-c3ccc(NCC4CC4)nc3)n2)c1OC` belongs 6.65%; to `Cc1ncccc1OCC(=O)N1CCN[C@H]2CS(=O)(=O)C[C@H]21`, 13.1%.

As for `CC(C)N1CCCC2(CCN(C(=O)CCCn3cncn3)C2)C1=O` (stereo unspecified), the cytotoxicity at 10 µM was -11.1%. `O=C(Nc1cc(C(F)(F)F)c[nH]c1=O)N1CCOCC1`: the cytotoxicity at 10 µM was -3.03%.

As for `O=C(O)c1c[nH]c2cc(NS(=O)(=O)c3cc(F)ccc3Cl)ccc12`, the cytotoxicity at 10 µM was -1.43%. In the case of `CCn1c(C(=O)N2CCN(CC[S+](C)[O-])CC2)cc2ccccc21` (stereo unspecified), the cytotoxicity at 10 µM is -3.49%. In the case of `O=S1(=O)CCC(N(Cc2nc3ccccc3o2)Cc2cccs2)C1` (stereo unspecified) it was -3.08%; in that of `Cn1ccnc1C(NCc1ccc(Br)cc1)c1ccccc1` (stereo unspecified), -6.39%; in that of `CC(NC(=O)CCC(=O)c1cccs1)c1nnc2n1CCC2` (stereo unspecified), -15.1%.

In the case of `CC(C)(C)c1n[nH]c(C2CN(C(=O)CCc3cccs3)CCO2)n1` (stereo unspecified), the cytotoxicity at 10 µM is -10.6%. Regarding `CC(C)c1ccc(OCC(=O)NS(=O)(=O)c2cccnc2)cc1`, the cytotoxicity at 10 µM was -5.19%. For the molecule `O=C(COCC1CC1)Nc1ncn(CC(=O)N2CCCCCC2)n1`, the cytotoxicity at 10 µM is -11.9%.

With `Cn1cc(C2CCCN2C(=O)COCCc2ccccc2)cn1` (stereo unspecified), the cytotoxicity at 10 µM was -2.87%.

For the molecule `CCc1cnc(CN(C)C2CCN(CC(=O)Nc3cc(C)on3)C2)o1` (stereo unspecified), the cytotoxicity at 10 µM was 0.2%.

As to `Cc1cnn(CCNCC(O)COc2c(Cl)cccc2Cl)c1` (stereo unspecified), the cytotoxicity at 10 µM is -5.4%.

Regarding `Cn1ccnc1CNCC1CCCN1c1cccnn1` (stereo unspecified), the cytotoxicity at 10 µM was -11.3%.

In the case of `CCn1cc(NC(=O)NCC(C)(C)N2CCc3ccccc3C2)cn1`, the cytotoxicity at 10 µM was -5.16%. To `Cc1nc(CN(Cc2ccc3c(c2)OCCO3)C2CCCC2)no1` belongs -9.19%; to `Cc1cc(CC(=O)NCc2ccnc(OCC(F)(F)F)c2)no1`, -2.17%; to `Cn1cnc2c1C(COCC1CC1)CN(c1ncccn1)C2` (stereo unspecified), 7.22%. In the case of `Cc1ccc(C2(CN3CCN(Cc4cncn4C)CC3)CC2)cc1` it was -13.1%; in that of `O=C(CC1CCCC1)N1C[C@H](OCc2ccncc2)[C@H]2OCCC[C@H]21`, 2.75%; in that of `CN1CCN(C(=O)[C@H]2C[C@@H]3CCN(c4ncc(F)cn4)C[C@@H]3O2)CC1`, -6.69%. `O=C(NC[C@]12COC[C@H]1CN(Cc1cccnc1)C2)c1ccsc1`: the cytotoxicity at 10 µM was determined as 2.95%. In the case of `CCCS(=O)(=O)N1C[C@@H]2CN(Cc3ccco3)CCO[C@@H]2C1` it was -142%.

`Cc1ccc(CN2CCc3ncnc(C4CCOC4)c3CC2)s1` (stereo unspecified): the cytotoxicity at 10 µM was -0.827%.

The record behind these values is ChEMBL document CHEMBL4513216, “Probing the Open Global Health Chemical Diversity Library for Multistage-Active Starting Points for Next-Generation Antimalarials” (ACS Infect Dis, 2020).
